Reference: publication PMC7611355 (Bioconjugate chemistry, 2020)

Assays:
[1] = cited from earlier work
[2] = Shelf life at room temperature; type: physicochemical; conditions: solid; measured by NMR, MS, and elemental analysis
[3] = In vitro calcium mineral binding: hydroxyapatite
Procedure, shortened: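 Hydroxyapatite (1 mg) was suspended in saline (1 mL). For blocking, the suspension was preincubated overnight with unlabelled agent: pamidronate (27.9 mg, 100 µmol), alendronate or sodium fluoride, matched to each tracer. Radiotracer (~700 kBq) was added and shaken for 1 h at room temperature. After centrifuging at 9677 g for 5 min, supernatant and pellet activities were counted.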

[4] = Ex vivo biodistribution by gamma counting; type: in vivo, BALB/c mice; conditions: 120 min postinjection
Procedure, shortened: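 Female BALB/c mice (6-8 weeks, 17-20 g; 5 per tracer) were anaesthetised with isoflurane (2-3% in oxygen) and the radiotracer (100 ± 15 µL, 2.2-16.2 MBq) was injected via a tail-vein cannula. After a 1 h PET scan the mice recovered and were culled at 2 h postinjection. Organs were harvested, weighed and gamma-counted against standards prepared from the injected material, giving %ID/g.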

[5] = In vitro calcium mineral binding: mean across non-HAp calcium minerals; conditions: saline, room temperature, 1 h
Procedure, shortened: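 Each calcium salt (carbonate, dibasic phosphate, pyrophosphate, β-tricalcium phosphate, oxalate; 1 mg) was suspended in saline (1 mL). Radiotracer (~700 kBq) was added and shaken for 1 h at room temperature. After centrifuging at 9677 g for 5 min, supernatant and pellet activities were counted separately.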

[6] = Dynamic PET-CT imaging, ROI pharmacokinetics in healthy mice; type: in vivo, BALB/c mice

SMILES | pKa (amine) [1] | shelf life at room temperature [2] | mean binding to HAp ([3]; saline, room temperature, 1 h, non-blocked) [%] | mean blocked binding to HAp ([3]; salt preincubated with excess unlabeled BP or fluoride) [%] | femur uptake [4] [%ID/g] | mean binding across non-HAp minerals [5] [%] | area under the curve from 3-59 min (AUC3-59) ([6]; heart ROI as proxy for blood) [%ID min mL^-1] | knee uptake (ROI image analysis) ([6]; mice, i.v., at 60 min postinjection) [%ID mL^-1]
NCCC(O)(P(=O)(O)O)P(=O)(O)O [Pamidronate, pamidronate disodium dihydrate] | 10.40-13.06 | at least 4485 days |  |  |  |  |  | 
[18F-].[Na+] [[^18F]NaF] |  |  | 88.4 ± 4.6 | 2.2 ± 0.2 | 47.1 ± 8.3 | 8.4 ± 4.6 | 122.3 ± 5.1 | 54.5 ± 5.1
